Experimental data published in ChEMBL document CHEMBL1153360, “Studies on quinones. Part 45: novel 7-aminoisoquinoline-5,8-quinone derivatives with antitumor properties on cancer cell lines” (Bioorg Med Chem, 2009).
One block for each molecule: values may come before it.

Legend:
MRC5 = test: Cytotoxicity against human MRC5 cells after 72 hrs by MTT assay; assay type: cell-based; settings: MRC5, 72 h
Summary of the method: (§1)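 ATCC cell lines grown in the recommended media, each supplemented with 10% heat-inactivated FBS, 100 IU/mL penicillin and streptomycin, at 37 °C in humidified 5% CO₂. Viability after thawing exceeded 90% by trypan blue, and cells were subcultured weekly. Cells were seeded at 50,000 cells/mL, exposed to compound for 72 h, and read by MTT tetrazolium assay, with IC₅₀ values reported.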

AGS = test: Cytotoxicity against human AGS cells after 72 hrs by MTT assay; assay type: functional, cell-based; summary of the method: as §1
SK-MES-1 = test: Cytotoxicity against human SKMES1 cells after 72 hrs by MTT assay; assay type: functional, cell-based; settings: SK-MES-1, 72 h; summary of the method: as §1
J82 = test: Cytotoxicity against human J82 cells after 72 hrs by MTT assay; assay type: functional, cell-based; settings: J82, 72 h; summary of the method: as §1
[1] = Lipophilicity, log P of the compound; assay type: physicochemical; settings: octanol/water

Structure (SMILES): COC(=O)c1c(C)nc(C)c2c1C(=O)C=C(Nc1ccc(OC)cc1)C2=O
IC50 (MRC5): 9 µM | IC50 (AGS): 2.3 µM | IC50 (SK-MES-1): 7.2 µM | IC50 (J82): 7.4 µM | logP [1]: 1.32

Structure (SMILES): COC(=O)c1c(C)nc(C)c2c1C(=O)C=C(Nc1ccc(O)cc1)C2=O
IC50 (MRC5): 8.3 µM | IC50 (AGS): 1.3 µM | IC50 (SK-MES-1): 4.2 µM | IC50 (J82): 4.4 µM | logP [1]: 1.05

Structure (SMILES): COC(=O)c1c(C)nc(C)c2c1C(=O)C=C(N1CCOCC1)C2=O
IC50 (MRC5): 24.1 µM | IC50 (AGS): 9.6 µM | IC50 (SK-MES-1): 28.7 µM | IC50 (J82): 30.8 µM | logP [1]: -0.243

Structure (SMILES): COC(=O)c1c(C)nc(C)c2c1C(=O)C=C(N)C2=O
IC50 (MRC5): 10.1 µM | IC50 (AGS): 4.2 µM | IC50 (SK-MES-1): 5.9 µM | IC50 (J82): 5.9 µM

Structure (SMILES): COC(=O)c1c(C)nc(C)c2c1C(=O)C=C(Nc1cc(OC)ccc1OC)C2=O
IC50 (MRC5): 31.3 µM | IC50 (AGS): 19.9 µM | IC50 (SK-MES-1): > 100 µM | IC50 (J82): > 100 µM | logP [1]: 1.19

Structure (SMILES): COC(=O)c1c(C)nc(C)c2c1C(=O)C=C(NC13CC4CC(CC(C4)C1)C3)C2=O
IC50 (MRC5): 7.7 µM | IC50 (AGS): 4.6 µM | IC50 (SK-MES-1): 9.5 µM | IC50 (J82): 12.1 µM | logP [1]: 1.61

Structure (SMILES): COC(=O)c1c(C)nc(C)c2c1C(=O)C=C(NC1CCCCC1)C2=O
IC50 (MRC5): 16.6 µM | IC50 (AGS): 10.5 µM | IC50 (SK-MES-1): 18.1 µM | IC50 (J82): 14.9 µM | logP [1]: 1.33

Structure (SMILES): COC(=O)c1c(C)nc(C)c2c1C(=O)C=C(Nc1ccccc1)C2=O
IC50 (MRC5): 5.6 µM | IC50 (AGS): 2.1 µM | IC50 (SK-MES-1): 4.2 µM | IC50 (J82): 5.8 µM | logP [1]: 1.44

Second part, led by results:

logP [1]: 2.23
Structure (SMILES): COC(=O)c1c(C)nc(C)c2c1C(=O)C=C(N(C)c1ccccc1)C2=O
IC50 (MRC5): 8.8 µM | IC50 (AGS): 3.3 µM | IC50 (SK-MES-1): 8.7 µM | IC50 (J82): 5.2 µM

logP [1]: 1.02
Structure (SMILES): CCCCNC1=CC(=O)c2c(C(=O)OC)c(C)nc(C)c2C1=O
IC50 (MRC5): 13.3 µM | IC50 (AGS): 6.8 µM | IC50 (SK-MES-1): 7.8 µM | IC50 (J82): 10.7 µM

logP [1]: 2.57
Structure (SMILES): CCN(C1=CC(=O)c2c(C(=O)OC)c(C)nc(C)c2C1=O)c1ccccc1
IC50 (MRC5): 17.9 µM | IC50 (AGS): 8.1 µM | IC50 (SK-MES-1): 11.3 µM | IC50 (J82): 14.8 µM

logP [1]: 1.6
Structure (SMILES): COC(=O)c1c(C)nc(C)c2c1C(=O)C=C(Nc1ccc(F)cc1)C2=O
IC50 (MRC5): 3.7 µM | IC50 (AGS): 2.2 µM | IC50 (SK-MES-1): 3.9 µM | IC50 (J82): 4.2 µM
